# Compounds with a hit are over-represented: about 3.7% of the library has one in this group of screens.
# MC4R antagonist: antagonists of human melanocortin 4 receptor (MC4R). P32245. MC4R-expressing cells, MTII-stimulated cAMP, LANCE TR-FRET. inhibition, % at 6.5 µM. 0.48% of 360,000 active;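 active = inhibition above its plate's cutoff, the mean of tested wells on that plate plus 3 SD, cut at about 29% in these data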;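 note: 0% = Melanotan II alone and 100% = Melanotan II plus saturating MCL0020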
#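 Material – human MC4R-expressing U2OS cells · Repeats – no replicates · Detection – TR-FRET with Eu-cAMP and labeled anti-cAMP, 671 nm · Times – compound 30 min, challenge 1 h, detection 1 h · Compound – single nominal compound dose of 6.5 µM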
# EBI2 block: EBI2 (human) antagonism | P32249 | EBI2 beta-arrestin recruitment, luminescence, 7a,25-OHC stimulated | inhibition, % at 5 µM | 0.81% of 360,000 active; in the data active = inhibition above about 38%;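 note: enzyme fragment complementation signal reports receptor beta-arrestin coupling in cells; 0% = agonist plus DMSO wells and 100% = wells without agonist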
# Target sequence (P32249 whole entry, looked up, the tested form may be a part): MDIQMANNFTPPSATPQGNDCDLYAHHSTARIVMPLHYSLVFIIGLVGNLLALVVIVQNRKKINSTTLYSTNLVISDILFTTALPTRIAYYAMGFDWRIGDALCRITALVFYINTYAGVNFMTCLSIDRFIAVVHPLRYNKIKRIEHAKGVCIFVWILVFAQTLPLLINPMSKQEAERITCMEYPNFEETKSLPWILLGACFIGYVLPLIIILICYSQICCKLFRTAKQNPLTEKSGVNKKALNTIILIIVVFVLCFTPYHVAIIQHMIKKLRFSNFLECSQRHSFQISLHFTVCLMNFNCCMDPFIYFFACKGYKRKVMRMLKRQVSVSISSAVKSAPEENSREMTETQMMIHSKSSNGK
# Myeloid diff 2: promotes myeloid progenitor differentiation; calls only at 10 µM; 1% of 360,000 active; AID 624256; ER-HoxA9 myeloid progenitors, lysozyme-GFP differentiation, flow cytometry;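 active = normalized GFP-positive differentiation at or above the plate's own cutoff, the solvent-only control mean plus 3 SD; inconclusive = no clear call, values can overlap the other calls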;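 note: cells exposed to compound for four days before flow analysis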
# Exocytosis inh: blocks lytic granule exocytosis | TALL-104 LAMP-1 surface exposure, flow cytometry; cells stimulated with thapsigargin and PMA | inhibition, % at 10 µM | 0.66% of 360,000 active;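 active = inhibition above about 55%, limit read from the data; inconclusive = no clear call, values can overlap the other calls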
# MC4R barr agon: agonists of human melanocortin 4 receptor (MC4R) beta-arrestin | P32245 | U2OS MC4R beta-arrestin complementation, luminescence; percent of melanotan II response, DMSO zero | activation, % at 8.9 µM | 0.98% of 360,000 active;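 active = activation above a per-plate cutoff, the mean activation of sample wells on that plate plus 3 SD, cut at about 8% in these data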
# The depositor's hits bear a star; i = inactive; ? = inconclusive; / = not tested or not shown; + = active, no number.
SMILES,MC4R antagonist,EBI2 block,Myeloid diff 2,Exocytosis inh,MC4R barr agon
O=C(Nc1ccc(-n2cnnn2)cc1)c1cc(S(=O)(=O)N2CCCC2)ccc1Cl,-2,-1,i,3,-2
OC(c1cc(F)cc(Cl)c1)c1ncc(-c2ccccc2Cl)[nH]1 (stereo not drawn),-2,-7,i,2,-2
Cc1ccc(S(=O)(=O)c2nc(S(C)(=O)=O)sc2N2CCC(O)CC2)cc1,3,-2,i,-1,1
CN(C)S(=O)(=O)N1CCC(Oc2ccc(C(=O)N3CCCCCCC3)cc2)CC1,19,-8,?,-4,0
Cc1nn(CC(=O)N(C)C)c(C)c1S(=O)(=O)N1CCOCC1,-2,1,i,-1,-1
O=C(N/N=C/c1ccccc1C(=O)O)c1ccc(COc2cccc3cccnc23)cc1,1,1,+,0,-2
CNC(=O)c1ccc(C)c(NC(=O)C2=C(C)OCCS2)c1,23,5,i,-5,0
CCCn1c(CCNc2nc(-c3cccc(Br)c3)cs2)nc2ccccc21,9,13,i,-2,8.4*
COc1cccc(C(=O)C2CCCN(C(=O)c3cccc(C#CC(C)(C)O)c3)C2)c1 (stereo not drawn),22,-3,i,4,-1
CN1C(=O)C(C)(C)c2cc(S(=O)(=O)N3CCN(c4cccc(Cl)c4)CC3)ccc21,12,6,+,5,-2
Cc1nc(SCC(=O)N2CCCC2=O)c2c(C)c(C)sc2n1,-3,-1,i,-11,0
O=c1[nH][nH]c(-c2ccccc2O)c1C(C[N+](=O)[O-])c1cccc(Cl)c1 (stereo not drawn),6,-5,i,-5,-2
O=C(OCC(O)COC(=O)c1cccnc1)c1cccnc1,-7,-7,+,4,2
O=C(Nc1ccc(N2CCN(C(=O)c3cccs3)CC2)cc1)c1ccccc1F,6,-7,+,-2,-1
Cc1ccc(O)c(NC(=O)c2ccc3c(c2)C(=O)N(Cc2cccnc2)C3=O)c1,5,-3,+,16,-1
O=C(Nc1ccc(N2CCN(C(=O)c3cccs3)CC2)cc1)c1ccccc1Cl,23,-3,i,1,-1
Cc1nnc(SCC(=O)NNC(=O)COc2ccc(Cl)cc2)n1C,-3,-18,i,-5,2
COc1cccc(/C=N/NC(=O)c2ccc(-c3ccccc3)cc2)c1O,3,3,?,59*,3
O=S(=O)(c1cccc(Cl)c1)N1CN(CC2CCCO2)c2nc3ccccc3nc21 (stereo not drawn),-3,2,+,0,-1
Cc1ccc(NS(=O)(=O)c2cc(-c3n[nH]c(=O)c4ccccc34)ccc2C)cc1,-6,18,+,17,-1
CC(C)N(C(=O)CS(=O)(=O)c1ccc(Cl)c(Cl)c1)C(C)C,15,-6,i,0,-1
O=S(=O)(Nc1ccc(N=Nc2ccc(O)c3ccccc23)cc1)c1ccccc1,23,47*,i,9,1
CC(C)(O)C#Cc1ccc(CN2CCN(CCc3ccccc3)C(CCO)C2)s1 (stereo not drawn),-4,-14,i,0,-2
COC(=O)c1ccccc1NC(=O)CN1CCN(c2ccccn2)CC1,1,4,i,-1,0
O=C1Nc2ccc(Br)cc2C12NNc1ccccc1O2 (stereo not drawn),11,3,+,-4,0
SMILES,MC4R antagonist,EBI2 block,Myeloid diff 2,Exocytosis inh,MC4R barr agon
CCc1ccc(C(O)c2ncc(-c3ccc(C(F)(F)F)cc3)[nH]2)cc1 (stereo not drawn),15,19,i,-4,9.2*
CCN(CC)C(=O)C1c2ccccc2Oc2ccccc21,2,-6,+,4,2
N#Cc1ccc(-c2ccco2)nc1SCC(=O)c1ccc(Cl)cc1,5,42,+,20,1
O=C1NC[C@H](CCCCN2C[C@H](Cc3ccc(O)cc3)N(CC3CCCCC3)C(=O)C2=O)N(Cc2ccccc2)C1=O,/,-5,i,-2,/
Fc1ccc(COc2cccc(CNCc3ccncc3)c2)cc1,17,-10,+,3,1
O=C1/C(=C/c2ccccc2O)SC(=S)N1Cc1cccnc1,-6,-7,i,58*,2
O=C(Nc1ccsc1C(=O)NC1CCCCC1)c1ccc(F)cc1,15,-48,i,3,12*
Cc1ccc(NC(=O)CSCC(=O)N(C)Cc2c(F)cccc2Cl)cc1,-3,8,i,11,0
O=C(CSc1nn(-c2ccc(Cl)cc2)c(=S)s1)NCC1CCCO1 (stereo not drawn),3,-1,i,0,-1
CC(C)(C)c1cc(C2COC(=O)COCCOCC(=O)OCCOCCO2)cc(C(C)(C)C)c1O (stereo not drawn),9,-5,i,6,0
CC[C@@H](C)[C@H](NC(=O)OC(C)(C)C)c1nnc(S(=O)(=O)Cc2cc(C)ccc2C)o1,22,12,i,2,-3
O=C(O)c1ccc(N=Cc2c(O)ccc3oc4c(c23)CCCC4)cc1,3,4,i,8,2
Cc1ccc(C)c2c1N(Cc1ccccc1)C(=O)C21OCCO1,1,4,i,0,2
C=C1C(=O)OC2C1CCC(C)=C1C(=O)C3OC3(C)C12 (stereo not drawn),0,52*,?,13,-2
CCOc1cc2c(c3c1C(c1ccccc1)N(S(=O)(=O)c1ccc(C)cc1)C3)C(=O)C=CC2=O (stereo not drawn),/,-2,?,74*,/
CC(C)OC(=O)c1cccnc1N1CCN(c2cccc(Cl)c2)CC1,1,3,i,-17,4
N#CCC(=O)Nc1ccc(C(=O)OCc2ccccc2Oc2ccccc2)cc1,3,16,+,32,1
O=C(N/N=C/c1ccc([N+](=O)[O-])s1)c1cccc(Br)c1,-7,-15,+,1,-2
Cc1ccc(NC(=O)CN(C)C(=O)COC(=O)[C@@H](NC(=O)c2ccccc2F)C(C)C)cc1,13,15,i,3,-4
CC[C@@H]1C(c2ccccc2)=NN(c2ccccc2)[C@H]1C(=O)N1CCOC1=O,10,-4,+,1,0
O=S(=O)(Nc1ccc(N=Nc2ccccc2)cc1)c1ccccc1,0,0,i,12,8.3*
NC(=O)CC(NC(=O)Cc1ccc(Br)cc1)c1ccc(NC2CCCCCC2)c([N+](=O)[O-])c1 (stereo not drawn),6,6,i,4,-2
Cc1cc2nccc(-c3ccc(F)cc3)n2n1,16,-10,i,-2,1
